# Test results from ChEMBL document CHEMBL4513216, “Probing the Open Global Health Chemical Diversity Library for Multistage-Active Starting Points for Next-Generation Antimalarials” (ACS Infect Dis, 2020).
# Test: Toxicity liver stage against HepG2, at 10uM
# Format: cell-based
# Design: test concentration 10 uM, cell line HepG2-A16-CD81EGFP
# Settings: human, HepG2-A16-CD81EGFP cells; read-out: INHIBITION
# Summary of the method: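 Uninfected HepG2-A16-CD81EGFP cells, 3 × 10^3 per well, 1536-well, plated on prespotted compound at 10 μM final, parasite-free screening media added to match infected plates; puromycin 10 μM positive, DMSO 0.5% negative; run in parallel with 48 h PbLuc assay at 37 °C, 5% CO2; viability by CellTiter-Glo luminescence, normalized to controls.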
row,Compound,cytotoxicity at 10 µM [%]
1,Cc1nc(NC(=O)c2c(-n3cnnn3)sc(C)c2C)sc1C,2.13
2,CC(C)Cn1ccc2c(NC(=O)c3n[nH]c4c3CCC4)cccc21,7.33
3,Cc1cc(NC(=O)C(C)C)n(-c2nc(C)c(C)c(=O)[nH]2)n1,43.1
4,CCc1c(C)nc(-n2nc(C3CC3)cc2NC(C)=O)[nH]c1=O,30.3
5,O=C1[C@H]2CN(C3CCOCC3)C[C@H]2CN1Cc1cccnc1,-127
6,O=C(c1cnccn1)N1C[C@@H]2[C@@H](C1)OCC(=O)N2CC1CCCC1,1.58
7,CN1CCCC1c1cccc(Cc2ccc(F)cc2)n1 (stereo unspecified),4.3
8,CCCOc1cccc(OCc2ccon2)c1,-4.9
9,COc1cccc(C(CO)NC(=O)NC(C)C)c1 (stereo unspecified),10.5
10,CC(C)(C)C(=O)NCC(=O)NCC1CCCS1 (stereo unspecified),3.46
11,Cc1noc(C)c1CN(C)Cc1csc(-c2ccc(C(C)C)cc2)n1,54.8
12,CCCn1nc2c(cc1=O)CN(c1ncnc3sccc13)CC2,49.4
13,COc1ccc(CN(Cc2cc(C)no2)C2CC2)cc1,-3.71
14,COCCCSc1ccc(NCc2scnc2C)cc1,55.3
15,CCc1nc(C)c(C(=O)NCCNc2ncnc3sccc23)s1,41.1
16,OC(CN1CCN(CC2CCCCC2)CC1)c1ccccc1 (stereo unspecified),1.53
17,Cc1cc(NC(=O)C2CN(Cc3ccccc3)CCO2)ccn1 (stereo unspecified),54.9
18,COC(=O)C(C)(C)NC(=O)c1cnc(Cc2ccc(F)cc2)s1,-0.538
19,Cc1nnc(NCC2(c3ccccc3)CCC2)c(C#N)c1C,19.9
20,CC(C)(C)n1ncc2c1CCCC2NCc1ccc2c(c1)OCCO2 (stereo unspecified),1.7
21,CCc1nc(CN2CCCN(c3ncnc4sccc34)CC2)no1,59.9
22,Cc1ccc(SC2CCCC2)c(C(=O)NCCO)c1,-45.3
23,c1ccc2c(NCC3(N4CCOCC4)CCSC3)ncnc2c1 (stereo unspecified),57

row,Compound,cytotoxicity at 10 µM [%]
1,COc1cc(N2CCC3(CCN(Cc4cccnc4)C3=O)C2)ncn1 (stereo unspecified),-107
2,O=S(=O)(c1ccccc1)N1CCC2(CCCN2Cc2ccc(Cl)cc2)C1 (stereo unspecified),-66.3
3,O=C(O)C1CC2(CCN(c3nccc4ccccc34)CC2)CN1 (stereo unspecified),-2.65
4,c1ccc(OCCNc2ncnc3sc4c(c23)CCNC4)cc1,45.4
5,Cc1ccc(-c2cc(CNc3ncnc4c3CCNCC4)no2)cc1,13
6,CC(C)c1nccn1Cc1cc(C(=O)NCC(F)(F)F)n[nH]1,3.73
7,COc1ccc(-c2cc(CNc3ncnc4c3CCNCC4)no2)cc1,13.1
8,CC(C)(CO)Nc1ccc(-c2nc(-c3ccccc3F)no2)cn1,9.62
9,COc1ccc(C(=O)C2CCCN(c3cc(OC)ncn3)C2)c(C)c1 (stereo unspecified),48
10,CC(C)=CCC1(CO)CCCN(S(=O)(=O)N2CCCC2)C1 (stereo unspecified),-3.38
11,O=C1NCCN1C1CCN(Cc2nc(-c3ccc(F)cc3)no2)CC1,44.1
12,COCC1CN(Cc2ccc(OC)cc2)Cc2nn(C)cc21 (stereo unspecified),0.976
13,Cc1cccc(CNC(Cc2ccsc2)c2nc(C)c(C)s2)n1 (stereo unspecified),-0.52
14,Clc1cccc(C[C@@H]2NCCC[C@@H]2Nc2cccc(Cl)c2)c1,86
15,Cc1ccc(-c2ccc(C3CNCCO3)nc2)cc1 (stereo unspecified),-5.3
16,CC(C)NC(=O)N1CCc2onc(C(=O)NCCN(C)C)c2C1,0.0529
17,Fc1ccc2c(c1)C1(CCNCC1)CC2NC1CC1 (stereo unspecified),-117
18,Cc1ccc(N2CC[C@H]3O[C@@H](C(=O)N4CCCO4)CC[C@H]32)nn1,0.908
19,O=c1c2sccc2nc2n1CCN(Cc1ccccc1C(F)(F)F)CC2,-9.31
20,O=C(NCCN1CCOCC1)c1ccnn1-c1ccc2ccccn12,10.9
21,COCCN1CCCCC12CC(=O)N(c1ccccc1OC)C2 (stereo unspecified),-92.6
22,FC1(F)CCN(Cc2cccnc2)CC12CCN(c1ccccc1)C2 (stereo unspecified),-84.5
23,Cc1ccccc1SC1CCN(C(=O)C2[C@H]3CNC[C@@H]23)CC1 (stereo partly specified),-10.1
